Laboratory results taken from ChEMBL document CHEMBL4732230, “Design, synthesis, and biological evaluation of 4-benzoylamino-1H-pyrazole-3-carboxamide derivatives as potent CDK2 inhibitors” (Eur J Med Chem, 2021).

Experiments:
[1] = biological target: Cyclin-dependent kinase 1/cyclin B1 (Homo sapiens, UniProt P06493); type: protein-complex assay
CDK2/Cyclin A2 = CDK2/Cyclin A2 (Homo sapiens, UniProt P24941); experiment: Inhibition of CDK2/cyclin A2 (unknown origin) using FAM-labeled peptide and ATP as substrate preincubated for 10 mins followed by substrate addition by mobility shift assay; type: protein-complex assay
A2058 = experiment: Antiproliferative activity against human A2058 cells assessed as reduction in cell viability measured after 96 hrs by Celltiter-Glo luminescent assay; type: functional, cell-based; conditions: A2058, 96 h
Procedure, shortened: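 Cells in DMEM (A2058, MRC5) or RPMI 1640 (MV4-11), each with 10% fetal bovine serum and 1% penicillin/streptomycin. Cells were plated in 96-well plates and exposed to serially concentrated compound for 96 h, with DMSO as control. Viability was read by CellTiter-Glo luminescence and IC50 derived.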

Sequence of Cyclin-dependent kinase 1/cyclin B1 (P06493 whole entry): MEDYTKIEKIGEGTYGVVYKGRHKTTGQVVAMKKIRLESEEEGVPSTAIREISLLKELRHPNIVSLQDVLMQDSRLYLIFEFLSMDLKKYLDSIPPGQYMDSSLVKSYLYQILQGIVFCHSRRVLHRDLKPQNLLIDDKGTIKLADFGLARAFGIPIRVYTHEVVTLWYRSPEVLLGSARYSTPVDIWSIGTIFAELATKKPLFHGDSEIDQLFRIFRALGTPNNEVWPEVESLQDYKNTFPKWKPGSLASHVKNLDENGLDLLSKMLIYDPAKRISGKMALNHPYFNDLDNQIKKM
Sequence of Cyclin-dependent kinase 1/cyclin B1 (P14635 whole entry, further chain): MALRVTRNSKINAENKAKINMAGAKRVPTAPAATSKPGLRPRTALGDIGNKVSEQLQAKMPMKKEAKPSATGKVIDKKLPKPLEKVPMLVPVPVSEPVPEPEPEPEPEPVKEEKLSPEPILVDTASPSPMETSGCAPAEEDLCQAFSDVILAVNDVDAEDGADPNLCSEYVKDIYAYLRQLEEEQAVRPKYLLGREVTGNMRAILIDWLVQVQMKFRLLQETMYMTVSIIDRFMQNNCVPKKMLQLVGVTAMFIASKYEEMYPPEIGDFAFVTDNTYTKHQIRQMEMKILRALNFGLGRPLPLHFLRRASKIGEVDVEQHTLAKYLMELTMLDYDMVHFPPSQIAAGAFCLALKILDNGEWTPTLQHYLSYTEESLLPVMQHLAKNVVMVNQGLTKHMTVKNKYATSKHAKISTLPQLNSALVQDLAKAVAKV

IC50 [1]	IC50 (CDK2/Cyclin A2)	Structure (SMILES)	IC50 (A2058)
3690 nM	485 nM	Cc1ccc(C(=O)NCCCN2CCOCC2)cc1-c1ccc(F)c(C(=O)Nc2c[nH]nc2C(=O)Nc2ccc(F)cc2)c1F	6510 nM
306 nM	40 nM	O=C(Nc1ccc(F)cc1)c1n[nH]cc1NC(=O)c1c(F)ccc(-c2cccnc2)c1F	2940 nM
278 nM	51 nM	O=C(Nc1ccc(F)cc1)c1n[nH]cc1NC(=O)c1c(F)ccc(-c2ccc(F)nc2)c1F	6310 nM
> 200000 nM	543 nM	NS(=O)(=O)c1ccc(Nc2nc(-c3cccc(-c4ccccc4)c3)c3nc[nH]c3n2)cc1	> 100000 nM
496 nM	210 nM	COC(=O)c1cccc(-c2ccc(F)c(C(=O)Nc3c[nH]nc3C(=O)Nc3ccc(F)cc3)c2F)c1	
723 nM	73 nM	O=C(NCCCN1CCOCC1)c1cccc(-c2ccc(F)c(C(=O)Nc3c[nH]nc3C(=O)Nc3ccc(F)cc3)c2F)c1	650 nM
743 nM	82 nM	CN1CCC(CNC(=O)c2cccc(-c3ccc(F)c(C(=O)Nc4c[nH]nc4C(=O)Nc4ccc(F)cc4)c3F)c2)CC1	3340 nM
1850 nM	164 nM	Cc1ccc(-c2ccc(F)c(C(=O)Nc3c[nH]nc3C(=O)Nc3ccc(F)cc3)c2F)cn1	
1260 nM	120 nM	Nc1ccc(-c2ccc(F)c(C(=O)Nc3c[nH]nc3C(=O)Nc3ccc(F)cc3)c2F)cn1	8540 nM
